Consider 1 compound from ChEMBL document CHEMBL1158486, “Combining hit identification strategies: fragment-based and in silico approaches to orally active 2-aminothieno[2,3-d]pyrimidine inhibitors of the Hsp90 molecular chaperone” (J Med Chem, 2009).

Active and inactive are the calls of the source. No cut-off for these calls is given here.

For data set [1], the system named is Mus musculus. Kind of data set: Decrease in phosphorylated AKT protein level in estrogen receptor and HER2 overexpressing human BT474 cells xenografted in Harlan HsdNpa athymic nude mouse at 30 mg/kg, po qd measured 6 hrs after final dose by Western immunoblotting. Format: functional, organism-based. More on the design: dose 30 mg/kg. To be noted: BT-474. The essentials:
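BT474 xenograft-bearing nude mice received 30 mg/kg po once daily. Tumors were collected at the end of the efficacy study, 6 h after the final dose. They were assayed for p23 dissociation from Hsp90α or for client protein levels by Western blotting.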
(In xenograft studies the graft and the host belong to different species.)

The subject of data set [2] is BT-474. Nature of the data set: Antitumor activity against estrogen receptor and HER2 overexpressing human BT474 cells xenografted in Harlan HsdNpa athymic nude mouse assessed as changed in 100 mm'3 tumor volume at 30 mg/kg, po qd. The class given is functional. The essentials: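 Female athymic nude mice carrying an estradiol pellet (25 μg/day) and implanted sc in the right flank with 5 × 10^6 BT-474 cells in Matrigel:HBSS (1:1). Treatment started once mean tumor volume reached about 100 mm3. Oral dosing at 30 mg/kg once daily, 10 mL/kg, in 0.5% sodium carboxymethylcellulose. Relative tumor volume and body weight tracked; SEM, one-way ANOVA with Dunnett's post hoc test.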

Data set [3] deals with Mus musculus. Kind of data set: Modulation of Hsp72 protein expression in human PC3LN3 cells xenografted in CrTac:Ncr-Fox1 nude athymic mouse at 100 mg/kg, po qd commenced 12 days after tumor cell inoculation measured for 14 days measured 24 hrs after final dose by Western immunoblotting. Format: functional, organism-based. More on the design: dose 100 mg/kg.
Data set [4] is described as follows: Metabolic stability in human liver microsomes assessed as compound turnover at 1 uM after 10 mins in presence of NADPH relative to control without NADPH. The class given is ADME, Microsome. Conditions: read-out: Stability. The essentials:
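Compound at 1 μM incubated 10 min with liver microsomes (0.5 mg/mL) ± 2 mM NADPH; microsome sources were human mixed pool, C57 mouse and SD rat. Reaction stopped by acetonitrile precipitation, supernatant analysed by LC/MSMS. Turnover expressed as percent of no-NADPH control, n = 3.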
A general note: Microsomes from liver hold many membrane-bound enzymes, among them those of drug oxidation.

In data set [5] the test system is BT-474. Nature of the data set: Depletion of HER2 protein expression in human BT474 cells at 50 nM after 24 hrs by Western immunoblotting. Format: functional, cell-based. The essentials:
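BT474 or HCT116 cells treated for 24 h at 25, 50, 100, 200 and 400 nM. Lysates prepared in 50 mM Tris-HCl with 2% SDS, pH 6.8, and protein measured by BCA. Equal loads run on SDS-PAGE and transferred to PVDF; probed with ECL detection, with GAPDH as loading control.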
A general note: A western blot detects proteins with antibodies after separation by electrophoresis.

For the compound `CCNC(=O)c1cc2c(-c3cc(OCCN(CC)CC)c(Cl)cc3Cl)nc(N)nc2s1`, the outcome in the data set with Mus musculus [1], with Mus musculus [3] and in the data set on BT-474 [5] was Active. In addition, the Activity in the data set on BT-474 [2] is given as -29 mm3. In addition, the metabolised at 10 min, 1 µM in data set [4] stood at 17.3%.
